# Reference: ChEMBL document CHEMBL3407339, “A novel series of thiazolyl-pyrazoline derivatives: synthesis and evaluation of antifungal activity, cytotoxicity and genotoxicity” (Eur J Med Chem, 2015)
# Experiments:
# [1] = tested on: [Candida] zeylanoides; assay: Antifungal activity against Candida zeylanoides NRLL Y 1774 after 48 hrs by broth microdilution assay; format: functional; settings: Dujonia zeylanoides, NRLL Y 1774, 48 h
# Outline: (§1)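 Broth microdilution of DMSO stocks serially diluted in sterile water (4 to 0.0039 mg/mL). Yeasts grown on SDA at 37 °C for 24 h, suspended in double-strength PDB at 10⁵ spores/mL. Incubated at 37 °C for 48 h, then sprayed with 0.5% aqueous TTC. MIC = lowest concentration inhibiting visible growth. Ketoconazole reference.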
# [2] = tested on: Nakaseomyces glabratus; assay: Antifungal activity against Candida glabrata clinical isolate after 48 hrs by broth microdilution assay; format: functional; outline: as §1
# [3] = Cytotoxicity against mouse NIH/3T3 cells after 24 hrs by XTT assay; format: cell-based; settings: NIH3T3, 24 h
# Outline: (§2)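 A549 cells in RPMI and NIH/3T3 cells in DMEM, each with fetal calf serum, antibiotics and 7.5% NaHCO₃, at 37 °C, 5% CO₂. Seeded at 20,000 cells/well, 24 h, then compounds added in medium at 500–3.9 doses (final DMSO <0.1%) for 24 h. XTT read after 3 h at 480 nm (ref 680 nm). IC₅₀ by non-linear regression; triplicates; cisplatin control.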
# [4] = tested on: A549; assay: Antiproliferative activity against human A549 cells after 24 hrs by XTT assay; format: functional, cell-based; settings: A549, 24 h; outline: as §2
# [5] = tested on: Candida parapsilosis; assay: Antifungal activity against Candida parapsilosis NRLL Y 12696 after 48 hrs by broth microdilution assay; format: functional; settings: Lodderomyces parapsilosis, NRLL Y 12696, 48 h; outline: as §1
# [6] = tested on: Aspergillus parasiticus; assay: Antifungal activity against Aspergillus parasiticus NRRL 465 after 72 hrs by broth microdilution assay; format: functional; settings: NRRL 465, 72 h
# Outline: (§3)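 Compounds dissolved in DMSO, diluted in sterile distilled water from 4 to 0.0039 mg/mL. Molds grown on PDA at 25 °C for 5 days, suspended in double-strength PDB at 10⁵ spores/mL. Incubated at 25 °C for 72 h; mycelial growth read under stereo microscope. MIC = lowest concentration inhibiting visible growth. Ketoconazole reference.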
# [7] = tested on: Aspergillus niger; assay: Antifungal activity against Aspergillus niger ATCC 1094 after 72 hrs by broth microdilution assay; format: functional; settings: ATCC 1094, 72 h; outline: as §3
# [8] = tested on: Pichia kudriavzevii; assay: Antifungal activity against Candida krusei NRLL Y 7179 after 48 hrs by broth microdilution assay; format: functional; settings: NRLL Y 7179, 48 h; outline: as §1
# [9] = tested on: Candida tropicalis; assay: Antifungal activity against Candida tropicalis NRLL Y 12968 after 48 hrs by broth microdilution assay; format: functional; settings: NRLL Y 12968, 48 h; outline: as §1
# [10] = tested on: Candida albicans; assay: Antifungal activity against Candida albicans ATCC 90028 after 48 hrs by broth microdilution assay; format: functional; settings: ATCC 90028, 48 h; outline: as §1
# [11] = tested on: Aspergillus flavus; assay: Antifungal activity against Aspergillus flavus NRRL 980 after 72 hrs by broth microdilution assay; format: functional; settings: NRRL 980, 72 h; outline: as §3
# [12] = tested on: Fusarium solani; assay: Antifungal activity against Fusarium solani NRRL 13414 after 72 hrs by broth microdilution assay; format: functional; settings: NRRL 13414, 72 h; outline: as §3
# [13] = tested on: Salmonella typhimurium; assay: Mutagenicity in Salmonella typhimurium TA98 at 1.25 mg/ml after 48 hrs by AMES MPF assay in absence of Sprague-Dawley rat liver microsomal S9 fraction relative to baseline; format: toxicity, organism-based; settings: salmonella enterica subsp. enterica serovar typhimurium
# Outline: (§4)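 Ames MPF fluctuation test with TA98/TA100. Overnight cultures (37 °C, 14–16 h) mixed with exposure medium; ±Aroclor-1254-induced rat liver S9 (final 4.5% v/v). Compounds in DMSO, 0.156–5 mg/mL. 90 min exposure at 37 °C, then indicator medium; 48 wells per concentration, 48 h at 37 °C, in triplicate. Yellow wells counted; fold induction over baseline (mean + 1 SD of zero-dose control).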
# [14] = tested on: Salmonella typhimurium; assay: Mutagenicity in Salmonella typhimurium TA98 at 5 mg/ml after 48 hrs by AMES MPF assay in presence of Sprague-Dawley rat liver microsomal S9 fraction relative to baseline; format: toxicity, organism-based; settings: salmonella enterica subsp. enterica serovar typhimurium; outline: as §4
# [15] = tested on: Salmonella typhimurium; assay: Mutagenicity in Salmonella typhimurium TA100 at 2.5 mg/ml after 48 hrs by AMES MPF assay in presence of Sprague-Dawley rat liver microsomal S9 fraction relative to baseline; format: toxicity, organism-based; settings: salmonella enterica subsp. enterica serovar typhimurium; outline: as §4
# [16] = tested on: Salmonella typhimurium; assay: Mutagenicity in Salmonella typhimurium TA100 at 0.625 mg/ml after 48 hrs by AMES MPF assay in absence of Sprague-Dawley rat liver microsomal S9 fraction relative to baseline; format: toxicity, organism-based; settings: salmonella enterica subsp. enterica serovar typhimurium; outline: as §4
# [17] = tested on: Salmonella typhimurium; assay: Mutagenicity in Salmonella typhimurium TA98 at 0.156 mg/ml after 48 hrs by AMES MPF assay in absence of Sprague-Dawley rat liver microsomal S9 fraction relative to baseline; format: toxicity, organism-based; settings: salmonella enterica subsp. enterica serovar typhimurium; outline: as §4
# [18] = tested on: Salmonella typhimurium; assay: Mutagenicity in Salmonella typhimurium TA100 at 0.3125 mg/ml after 48 hrs by AMES MPF assay in absence of Sprague-Dawley rat liver microsomal S9 fraction relative to baseline; format: toxicity, organism-based; settings: salmonella enterica subsp. enterica serovar typhimurium; outline: as §4
# [19] = tested on: Salmonella typhimurium; assay: Mutagenicity in Salmonella typhimurium TA98 at 0.156 mg/ml after 48 hrs by AMES MPF assay in presence of Sprague-Dawley rat liver microsomal S9 fraction relative to baseline; format: toxicity, organism-based; settings: salmonella enterica subsp. enterica serovar typhimurium; outline: as §4
# [20] = tested on: Salmonella typhimurium; assay: Mutagenicity in Salmonella typhimurium TA100 at 2.5 mg/ml after 48 hrs by AMES MPF assay in absence of Sprague-Dawley rat liver microsomal S9 fraction relative to baseline; format: toxicity, organism-based; settings: salmonella enterica subsp. enterica serovar typhimurium; outline: as §4
# [21] = tested on: Salmonella typhimurium; assay: Mutagenicity in Salmonella typhimurium TA100 at 0.3125 mg/ml after 48 hrs by AMES MPF assay in presence of Sprague-Dawley rat liver microsomal S9 fraction relative to baseline; format: toxicity, organism-based; settings: salmonella enterica subsp. enterica serovar typhimurium; outline: as §4
# [22] = tested on: Salmonella typhimurium; assay: Mutagenicity in Salmonella typhimurium TA100 at 0.156 mg/ml after 48 hrs by AMES MPF assay in absence of Sprague-Dawley rat liver microsomal S9 fraction relative to baseline; format: toxicity, organism-based; settings: salmonella enterica subsp. enterica serovar typhimurium; outline: as §4
# [23] = tested on: Salmonella typhimurium; assay: Mutagenicity in Salmonella typhimurium TA98 at 0.625 mg/ml after 48 hrs by AMES MPF assay in presence of Sprague-Dawley rat liver microsomal S9 fraction relative to baseline; format: toxicity, organism-based; settings: salmonella enterica subsp. enterica serovar typhimurium; outline: as §4
# [24] = tested on: Salmonella typhimurium; assay: Mutagenicity in Salmonella typhimurium TA98 at 2.5 mg/ml after 48 hrs by AMES MPF assay in absence of Sprague-Dawley rat liver microsomal S9 fraction relative to baseline; format: toxicity, organism-based; settings: salmonella enterica subsp. enterica serovar typhimurium; outline: as §4
# [25] = tested on: Salmonella typhimurium; assay: Mutagenicity in Salmonella typhimurium TA100 at 1.25 mg/ml after 48 hrs by AMES MPF assay in absence of Sprague-Dawley rat liver microsomal S9 fraction relative to baseline; format: toxicity, organism-based; settings: salmonella enterica subsp. enterica serovar typhimurium; outline: as §4
# [26] = tested on: Salmonella typhimurium; assay: Mutagenicity in Salmonella typhimurium TA98 at 1.25 mg/ml after 48 hrs by AMES MPF assay in presence of Sprague-Dawley rat liver microsomal S9 fraction relative to baseline; format: toxicity, organism-based; settings: salmonella enterica subsp. enterica serovar typhimurium; outline: as §4
# [27] = tested on: Salmonella typhimurium; assay: Mutagenicity in Salmonella typhimurium TA100 at 1.25 mg/ml after 48 hrs by AMES MPF assay in presence of Sprague-Dawley rat liver microsomal S9 fraction relative to baseline; format: toxicity, organism-based; settings: salmonella enterica subsp. enterica serovar typhimurium; outline: as §4
# [28] = tested on: Salmonella typhimurium; assay: Mutagenicity in Salmonella typhimurium TA100 at 5 mg/ml after 48 hrs by AMES MPF assay in presence of Sprague-Dawley rat liver microsomal S9 fraction relative to baseline; format: toxicity, organism-based; settings: salmonella enterica subsp. enterica serovar typhimurium; outline: as §4
# [29] = tested on: Salmonella typhimurium; assay: Mutagenicity in Salmonella typhimurium TA100 at 0.625 mg/ml after 48 hrs by AMES MPF assay in presence of Sprague-Dawley rat liver microsomal S9 fraction relative to baseline; format: toxicity, organism-based; settings: salmonella enterica subsp. enterica serovar typhimurium; outline: as §4
# [30] = tested on: Salmonella typhimurium; assay: Mutagenicity in Salmonella typhimurium TA98 at 0.3125 mg/ml after 48 hrs by AMES MPF assay in absence of Sprague-Dawley rat liver microsomal S9 fraction relative to baseline; format: toxicity, organism-based; settings: salmonella enterica subsp. enterica serovar typhimurium; outline: as §4
# [31] = tested on: Salmonella typhimurium; assay: Mutagenicity in Salmonella typhimurium TA98 at 0.625 mg/ml after 48 hrs by AMES MPF assay in absence of Sprague-Dawley rat liver microsomal S9 fraction relative to baseline; format: toxicity, organism-based; settings: salmonella enterica subsp. enterica serovar typhimurium; outline: as §4
# [32] = tested on: Salmonella typhimurium; assay: Mutagenicity in Salmonella typhimurium TA98 at 2.5 mg/ml after 48 hrs by AMES MPF assay in presence of Sprague-Dawley rat liver microsomal S9 fraction relative to baseline; format: toxicity, organism-based; settings: salmonella enterica subsp. enterica serovar typhimurium; outline: as §4
# [33] = tested on: Salmonella typhimurium; assay: Mutagenicity in Salmonella typhimurium TA98 at 5 mg/ml after 48 hrs by AMES MPF assay in absence of Sprague-Dawley rat liver microsomal S9 fraction relative to baseline; format: toxicity, organism-based; settings: salmonella enterica subsp. enterica serovar typhimurium; outline: as §4
# [34] = tested on: Salmonella typhimurium; assay: Mutagenicity in Salmonella typhimurium TA100 at 0.156 mg/ml after 48 hrs by AMES MPF assay in presence of Sprague-Dawley rat liver microsomal S9 fraction relative to baseline; format: toxicity, organism-based; settings: salmonella enterica subsp. enterica serovar typhimurium; outline: as §4
# [35] = tested on: Salmonella typhimurium; assay: Mutagenicity in Salmonella typhimurium TA98 at 0.3125 mg/ml after 48 hrs by AMES MPF assay in presence of Sprague-Dawley rat liver microsomal S9 fraction relative to baseline; format: toxicity, organism-based; settings: salmonella enterica subsp. enterica serovar typhimurium; outline: as §4
# [36] = tested on: Salmonella typhimurium; assay: Mutagenicity in Salmonella typhimurium TA100 at 5 mg/ml after 48 hrs by AMES MPF assay in absence of Sprague-Dawley rat liver microsomal S9 fraction relative to baseline; format: toxicity, organism-based; settings: salmonella enterica subsp. enterica serovar typhimurium; outline: as §4
structure (smiles),measurement,setting,value
N#Cc1ccc(-c2csc(N3N=C(c4ccc(Cl)s4)CC3c3ccc(F)cc3)n2)cc1 (stereo not given),MIC,[1],250 µg/mL
same,MIC,[2],125 µg/mL
same,IC50,[3],> 500 µg/mL
same,IC50,[4],> 500 µg/mL
same,MIC,[5],250 µg/mL
same,MIC,[6],250 µg/mL
same,MIC,[7],250 µg/mL
same,MIC,[8],250 µg/mL
same,MIC,[9],250 µg/mL
same,MIC,[10],250 µg/mL
same,MIC,[11],250 µg/mL
same,MIC,[12],250 µg/mL
CS(=O)(=O)c1ccc(-c2csc(N3N=C(c4ccc(Cl)s4)CC3c3ccc(F)cc3)n2)cc1 (stereo not given),MIC,[1],250 µg/mL
same,MIC,[2],250 µg/mL
same,IC50,[3],> 500 µg/mL
same,IC50,[4],> 500 µg/mL
same,MIC,[5],250 µg/mL
same,MIC,[6],250 µg/mL
same,MIC,[7],250 µg/mL
same,MIC,[8],250 µg/mL
same,MIC,[9],250 µg/mL
same,MIC,[10],250 µg/mL
same,MIC,[11],250 µg/mL
same,MIC,[12],250 µg/mL
Cc1ccc(C2=NN(c3nc(-c4ccc(S(C)(=O)=O)cc4)cs3)C(c3ccc(F)cc3)C2)s1 (stereo not given),fold change (FC),[13],0.89
same,fold change (FC),[14],0.81
same,MIC,[1],250 µg/mL
same,fold change (FC),[15],1.26
same,fold change (FC),[16],0.99
same,fold change (FC),[17],0.67
same,MIC,[2],125 µg/mL
same,fold change (FC),[18],1.04
same,fold change (FC),[19],0.41
same,IC50,[3],374 µg/mL
same,fold change (FC),[20],0.52
same,IC50,[4],> 500 µg/mL
same,fold change (FC),[21],0.73
same,fold change (FC),[22],0.78
same,fold change (FC),[23],1.63
same,fold change (FC),[24],0.67
same,fold change (FC),[25],0.52
same,MIC,[5],250 µg/mL
same,fold change (FC),[26],0.95
same,fold change (FC),[27],0.8
same,MIC,[6],250 µg/mL
same,MIC,[7],250 µg/mL
same,fold change (FC),[28],0.93
same,MIC,[8],250 µg/mL
same,fold change (FC),[29],0.93
same,MIC,[9],250 µg/mL
same,fold change (FC),[30],0.22
same,fold change (FC),[31],0.44
same,fold change (FC),[32],1.36
same,fold change (FC),[33],0.89
same,MIC,[10],250 µg/mL
same,fold change (FC),[34],0.73
same,MIC,[11],125 µg/mL
same,MIC,[12],250 µg/mL
same,fold change (FC),[35],0.27
same,fold change (FC),[36],1.09
